Compounds with a hit are over-represented: about 1.8% of the library has one in this group of screens.
M5 PAM = positive allosteric modulators of human muscarinic M5 receptor; activation, % at 3 µM; CHO-K1 hM5, Fluo-8 calcium, ACh EC20 PAM; 0% = ACh EC20, 100% = ACh EC100; actives 0.3% (n = 360,000); P08912; AID 624038;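 active means activation above the run cutoff, the mean activation of all test compounds plus 3 SD, cut at about 18% in these data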
Target sequence (P08912 whole entry, looked up): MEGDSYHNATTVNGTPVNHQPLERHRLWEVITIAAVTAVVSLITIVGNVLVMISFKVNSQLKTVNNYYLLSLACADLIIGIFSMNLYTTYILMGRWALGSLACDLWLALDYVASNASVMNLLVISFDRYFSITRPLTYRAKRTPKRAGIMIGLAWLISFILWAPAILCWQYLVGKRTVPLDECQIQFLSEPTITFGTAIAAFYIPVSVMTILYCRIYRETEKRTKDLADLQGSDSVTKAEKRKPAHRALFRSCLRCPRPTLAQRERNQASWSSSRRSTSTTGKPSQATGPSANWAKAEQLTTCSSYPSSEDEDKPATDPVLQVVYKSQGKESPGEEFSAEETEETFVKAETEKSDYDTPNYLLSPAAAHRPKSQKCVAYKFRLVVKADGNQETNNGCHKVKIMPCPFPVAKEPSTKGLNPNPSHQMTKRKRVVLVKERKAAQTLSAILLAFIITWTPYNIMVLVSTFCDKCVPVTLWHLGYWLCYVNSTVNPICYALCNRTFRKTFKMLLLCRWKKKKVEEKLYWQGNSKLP
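System – CHO-K1 hM5 cells · Compound – 3 µM, single dose · Incubation – compound preincubation 140 s before EC20 acetylcholine addition · Technique – Fluo-8 calcium fluorescence · Measure – Max/basal fluorescence ratio as % of EC20–EC100 ACh window · Benchmarks – low control EC20 acetylcholine (0%), high control EC100 acetylcholine (100%) · Replication – singlicate, one well per test compound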
CHRM4 agonist = CHRM4 agonism in calcium assay; CHO-K1 hM4/Gqi5, Fluo-8 calcium fluorescence; vehicle 0%, full acetylcholine response 100%; activation, % at 3 µM; actives 0.14% (n = 360,000);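 active means activation above the run mean over all test wells plus 3 SD, cut at about 32% in these data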;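 further: peak over basal fluorescence ratio per well then scaled between controls; 0% = DMSO wells and 100% = acetylcholine at EC100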
CHRM4 antagonist = CHRM4 antagonism in calcium assay; P08173; AID 624125; CHO-hM4 cells, ACh EC80, Fluo-8 calcium fluorescence; actives 0.73% (n = 360,000); inhibition, % at 3 µM;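 active means inhibition above its plate's cutoff, the mean inhibition of sample wells plus 3 SD, cut at about 27% in these data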;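 further: 0% = acetylcholine EC80 with DMSO and 100% = DMSO without agonist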
M5 antag = antagonists of human muscarinic M5 receptor (CHRM5); actives 0.59% (n = 360,000); inhibition, % at 3 µM; CHO-hM5 cells, Fluo-8 calcium fluorescence, ACh EC80; P08912;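 active means inhibition above a per-plate cutoff, the mean of that plate's test compounds plus 3 SD, cut at about 27% in these data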;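 further: 0% = acetylcholine EC80 with DMSO and 100% = DMSO without agonist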
CHRM5 agonist = agonists of human muscarinic M5 receptor (CHRM5); P08912; CHO-K1 hM5 cells, Fluo-8 calcium fluorescence; 0% DMSO wells, 100% maximal acetylcholine response; activation, % at 3 µM; actives 0.19% (n = 360,000); AID 624037;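 active means activation above the run's mean over test compounds plus 3 SD, cut at about 23% in these data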;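 further: signal is peak over basal fluorescence ratio across the kinetic read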
M4 PAM = potentiates acetylcholine response at human M4 receptor | P08173 | CHO-K1 hM4/Gqi5, Fluo-8 calcium fluorescence, ACh EC20; 0% = ACh EC20, 100% = maximal ACh | activation, % at 3 µM | actives 0.4% (n = 360,000) | AID 624126;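 active means activation above its plate's cutoff, the mean activation of sample wells plus 3 SD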
Starred values were filed as active, the others as inactive.

Results for CCN1CCN(CCCNC(=O)C2CCCN(c3nnc(-n4cccc4)s3)C2)CC1 (stereo unspecified) ?
M5 PAM: -1.5; CHRM4 agonist: 0.1; CHRM4 antagonist: -10.0; M5 antag: -4.1; CHRM5 agonist: -1.6; M4 PAM: 26.8*

How did Cc1cccc(C)c1NC(=O)c1csc(COCCO)n1 do in these assays?
M5 PAM: 6.3; CHRM4 agonist: 0.1; CHRM4 antagonist: -6.6; M5 antag: -1.2; CHRM5 agonist: -0.2; M4 PAM: 5.7

Results for O=C1CC(c2ccccc2)CN1C(=O)c1cccnc1 (stereo unspecified) ?
M5 PAM: 18.7*; CHRM4 agonist: 0.9; CHRM4 antagonist: -4.6; M5 antag: -5.0; CHRM5 agonist: 2.3; M4 PAM: 18.1

What do the screens show for `c1ccc(CCNc2ccnc3cc4ccccc4cc23)cc1`?
M5 PAM: -33.4; CHRM4 agonist: 10.2; CHRM4 antagonist: 21.5; M5 antag: 36.3*; CHRM5 agonist: -4.7; M4 PAM: -16.4

How did COc1cc(/C=C2\SC(=Nc3ccccc3)N(CCc3c[nH]c4ccccc34)C2=O)ccc1OC(C)C(=O)O (stereo unspecified) do in these assays?
M5 PAM: -1.3; CHRM4 agonist: 0.6; CHRM4 antagonist: -0.2; M5 antag: 3.1; CHRM5 agonist: -2.9; M4 PAM: 5.7

How did N#Cc1nc(-c2ccccc2F)oc1NCCc1ccccc1 do in these assays?
M5 PAM: -8.7; CHRM4 agonist: -0.2; CHRM4 antagonist: 27.2*; M5 antag: 4.5; CHRM5 agonist: -1.6; M4 PAM: 6.8

What do the screens show for `COc1ccc(C2=NS(=O)(=O)N(C)C(C(=O)N3CCCCC3)=C2)cc1OC`?
M5 PAM: -5.8; CHRM4 agonist: 2.5; CHRM4 antagonist: -2.4; M5 antag: -2.0; CHRM5 agonist: 2.7; M4 PAM: -1.5

What do the screens show for `Cc1nc2scc(-c3ccc(C(C)(C)C)cc3)c2c(=O)n1N`?
M5 PAM: -19.4; CHRM4 agonist: 15.2; CHRM4 antagonist: 9.1; M5 antag: 33.4*; CHRM5 agonist: 4.1; M4 PAM: -14.7

Results for COc1ccc(/C=C(/NC(=O)c2ccco2)C(=O)Nc2cccc(C(=O)O)c2)cc1 ?
M5 PAM: -1.7; CHRM4 agonist: 2.1; CHRM4 antagonist: -6.3; M5 antag: 10.1; CHRM5 agonist: -2.7; M4 PAM: 1.2

What do the screens show for `Cc1ccccc1C(=O)NC1CCN(CC(=O)Nc2ccccc2)CC1`?
M5 PAM: 2.6; CHRM4 agonist: 1.8; CHRM4 antagonist: 5.0; M5 antag: 2.0; CHRM5 agonist: 2.7; M4 PAM: 3.9

What do the screens show for `Clc1ccc(-c2cc3nc(NCc4cccc(Cl)c4)ccn3n2)cc1`?
M5 PAM: -3.3; CHRM4 agonist: 2.5; CHRM4 antagonist: -15.6; M5 antag: -2.1; CHRM5 agonist: 1.3; M4 PAM: -1.8

What do the screens show for `CCN(Cc1nc2cc(Cl)ccc2c(=O)[nH]1)C(=O)c1cccc(OCc2c(C)noc2C)c1`?
M5 PAM: -4.5; CHRM4 agonist: 0.0; CHRM4 antagonist: -4.9; M5 antag: -2.8; CHRM5 agonist: -6.1; M4 PAM: -5.3

Results for C=C1c2ccccc2NC(=O)N1c1ccc(C)cc1 ?
M5 PAM: -1.3; CHRM4 agonist: 0.1; CHRM4 antagonist: 8.9; M5 antag: -3.2; CHRM5 agonist: -3.5; M4 PAM: 1.6

Results for OC[C@H]1O[C@@](CO)(O[C@H]2O[C@H](CO)[C@@H](O)[C@H](O)[C@H]2O)[C@@H](O[C@H]2O[C@H](CO)[C@@H](O)[C@H](O)[C@H]2O)[C@@H]1O ?
M5 PAM: -2.6; CHRM4 agonist: 0.6; CHRM4 antagonist: 8.0; M5 antag: -1.7; CHRM5 agonist: 1.3; M4 PAM: -5.2

What do the screens show for `CS(=O)(=O)N1CCN(C/C=C/c2ccccc2)CC1`?
M5 PAM: -1.6; CHRM4 agonist: 1.2; CHRM4 antagonist: -4.7; M5 antag: -4.5; CHRM5 agonist: -5.7; M4 PAM: 19.4*

Results for CCN(CC)S(=O)(=O)c1ccc(C(=O)NCc2ccc3c(c2)cc(C)n3C)cc1 ?
M5 PAM: -1.8; CHRM4 agonist: 1.3; CHRM4 antagonist: 55.1*; M5 antag: -1.7; CHRM5 agonist: 1.6; M4 PAM: -16.6

What do the screens show for `CCN(CC)CC#CC(OC)(c1ccccc1)c1ccccc1`?
M5 PAM: -15.6; CHRM4 agonist: -1.6; CHRM4 antagonist: 57.0*; M5 antag: 95.5*; CHRM5 agonist: -11.8; M4 PAM: -27.2

How did CCOC(=O)c1c(C)nsc1NC(=O)C1CCCCC1 do in these assays?
M5 PAM: 7.6; CHRM4 agonist: -0.7; CHRM4 antagonist: -25.8; M5 antag: -10.4; CHRM5 agonist: 2.7; M4 PAM: 13.5*

How did O=[N+]([O-])c1cccc(-c2nnc(C3CC3)o2)c1 do in these assays?
M5 PAM: 35.9*; CHRM4 agonist: 0.4; CHRM4 antagonist: -12.4; M5 antag: 15.4; CHRM5 agonist: 10.6; M4 PAM: 15.8

Results for C[C@H](NC(=O)C[C@@H]1CC[C@H]2[C@@H](COC[C@H](O)CN2Cc2ccc(C(F)(F)F)cc2)O1)c1ccccc1 ?
M5 PAM: 8.8; CHRM4 agonist: 5.9; CHRM4 antagonist: -7.0; M5 antag: -6.5; CHRM5 agonist: 1.8; M4 PAM: 10.9

How did COC(=O)c1ccccc1S(=O)(=O)N1CCC(C(=O)NCc2ccco2)CC1 do in these assays?
M5 PAM: 10.9; CHRM4 agonist: 0.8; CHRM4 antagonist: -4.2; M5 antag: 1.2; CHRM5 agonist: 0.0; M4 PAM: 23.4*

What do the screens show for `O=C(Nc1ccc(Cl)cc1Cl)c1ccc(Br)o1`?
M5 PAM: -1.1; CHRM4 agonist: -1.0; CHRM4 antagonist: -9.0; M5 antag: 4.2; CHRM5 agonist: -2.2; M4 PAM: -1.0

How did CC(C)COc1cccc(C(=O)Nc2ccc(N3CCOCC3)cc2N2CCOCC2)c1 do in these assays?
M5 PAM: -0.6; CHRM4 agonist: 7.6; CHRM4 antagonist: -5.3; M5 antag: -4.2; CHRM5 agonist: 4.1; M4 PAM: 4.6

What do the screens show for `CCN(CC)CCNC(=O)c1ccc(N)cc1`?
M5 PAM: 0.8; CHRM4 agonist: 0.1; CHRM4 antagonist: 29.4*; M5 antag: -6.2; CHRM5 agonist: -0.6; M4 PAM: -13.1

What do the screens show for `Cc1cccc(N/N=C/c2ccccc2O)c1`?
M5 PAM: 0.4; CHRM4 agonist: 1.3; CHRM4 antagonist: 6.0; M5 antag: -7.6; CHRM5 agonist: 1.2; M4 PAM: 3.0

How did CC(=O)Nc1cccc(C(=O)N2CCN(Cc3ccccc3)CC2)c1 do in these assays?
M5 PAM: 6.1; CHRM4 agonist: 2.6; CHRM4 antagonist: -0.5; M5 antag: 0.5; CHRM5 agonist: 2.8; M4 PAM: 20.1*
